We go through 14 molecules from ChEMBL document CHEMBL1151916, “N-tert-butyl and N-methyl nitrones derived from aromatic aldehydes inhibit macromolecular permeability increase induced by ischemia/reperfusion in hamsters” (2009).

The structures appear in SMILES notation.

Common to all, as to format: functional, Mesocricetus auratus
The test system of assay [1] is Syrian golden hamster. Put plainly: Protective activity against ischemia/reperfusion-induced increase in macromolecular permeability in po dosed golden hamster cheek pouch administered 30 mins before induction of anesthesia. The method, boiled down: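 Male hamsters, dosed by gavage 30 min before anesthesia induction. The cheek pouch was made totally ischemic for 30 min with a syringe-inflated rubber tourniquet until blood flow ceased. Macromolecular leakage sites per cm² were counted by intravital microscopy 10 min after reperfusion onset and expressed as percentage protection relative to controls.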

Assay [2] concerns Syrian golden hamster. The assay can be described thus: Protective activity against ischemia/reperfusion-induced increase in macromolecular permeability in iv dosed golden hamster cheek pouch administered 10 mins before onset of reperfusion. The gist of the method: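 Male hamster cheek pouch under intravital microscopy; compound given intravenously 10 min before reperfusion onset. Total ischemia of 30 min was produced by a soft rubber tourniquet, pressurized by syringe until flow stopped. Leakage sites (leaks/cm²) were counted 10 min after reperfusion onset and converted to percentage protection against untreated controls.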

Assay [3] relates to Syrian golden hamster. Put plainly: Protective activity against histamine-induced increase in macromolecular permeability in po dosed golden hamster cheek pouch administered 30 mins before induction of anesthesia. The method, boiled down: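 Oral gavage to male hamsters 30 min before anesthesia induction. Permeability increase was induced by topical histamine on the cheek pouch and read as leakage sites per unit area (leaks/cm²) by intravital microscopy.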

Assay [4] deals with Syrian golden hamster. The assay can be described thus: Protective activity against histamine-induced increase in macromolecular permeability in po dosed golden hamster cheek pouch administered for 10 days.
Assay [5] relates to Syrian golden hamster. The assay can be described thus: Protective activity against ischemia/reperfusion-induced increase in macromolecular permeability in po dosed golden hamster cheek pouch administered for 10 days.

On to `CNO`, for which the Activity in the assay with Syrian golden hamster [1] came to 23%; in the assay on Syrian golden hamster [2], 33%; with Syrian golden hamster [3] it was 11%.
`COc1cc(/C=[N+](\[O-])C(C)(C)C)ccc1OCc1ccccc1`: the Activity with Syrian golden hamster [1] is given as 68%; with Syrian golden hamster [2], 36%; in the assay on Syrian golden hamster [3] it was 32%.
As for `Cc1ccc(/C=[N+](\[O-])C(C)(C)C)cc1`, the Activity with Syrian golden hamster [1] is given as 14%; in the assay with Syrian golden hamster [2] it was 55%.
On to `C/[N+]([O-])=C/c1cccc(Oc2ccccc2)c1`, for which the Activity with Syrian golden hamster [1] worked out at 46%; with Syrian golden hamster [2] it was 61%; with Syrian golden hamster [3], 13%.
For `Cc1ccc(/C=[N+](/C)[O-])cc1`, the Activity with Syrian golden hamster [1] was 24%; in the assay with Syrian golden hamster [2] it was 21%.
Take `CC(C)(C)/[N+]([O-])=C/c1ccc(Cl)cc1`: the Activity came out at 63% with Syrian golden hamster [1] and 53% with Syrian golden hamster [2].
For `CC(C)(C)/[N+]([O-])=C/c1cccc(Oc2ccccc2)c1`, in that order: 12% and 18%.
Regarding `C/[N+]([O-])=C/c1ccc(Cl)cc1`, the results for the Activity in the assay with Syrian golden hamster [1], with Syrian golden hamster [2] and in the assay with Syrian golden hamster [3] were 31%, 27% and 29%, respectively.
As for `C/[N+]([O-])=C/c1ccco1`, the values for the Activity in the assay with Syrian golden hamster [1], with Syrian golden hamster [2] and in the assay on Syrian golden hamster [3] were 15%, 59% and 32%, respectively.
On to `CC(C)(C)NO`, for which the Activity in the assay on Syrian golden hamster [1] was found to be 10%; in the assay with Syrian golden hamster [2] it was 7%; in the assay with Syrian golden hamster [3] it was 40%.
With `C/[N+]([O-])=C/c1ccc2c(c1)OCO2`, the Activity amounted to 3% in the assay on Syrian golden hamster [1], 50% with Syrian golden hamster [2] and 42% in the assay on Syrian golden hamster [3].
On to `COc1cc(/C=[N+](/C)[O-])ccc1OCc1ccccc1`, for which the Activity in the assay with Syrian golden hamster [1] is reported as 72%; in the assay on Syrian golden hamster [2], 51%; in the assay with Syrian golden hamster [3] it was 15%.
Take `CC(C)(C)/[N+]([O-])=C/c1ccc2c(c1)OCO2`: the Activity in the assay on Syrian golden hamster [1] amounted to 65%; with Syrian golden hamster [2] it was 38%.
Regarding `Cc1c(C)c2c(c(C)c1O)CC[C@@](C)(CCC[C@H](C)CCC[C@H](C)CCCC(C)C)O2` [ALPHA-TOCOPHEROL], the values for the Activity in the assay with Syrian golden hamster [4] and in the assay with Syrian golden hamster [5] were 40% and 50%, respectively.
